Data from ChEMBL document CHEMBL5696442, “Discovery of type II inhibitors of TGFβ-activated kinase 1 (TAK1) and mitogen-activated protein kinase kinase kinase kinase 2 (MAP4K2)” (J Med Chem, 2015).
The source made the active and inactive calls. No cut-off for these calls is given here.

How the values were obtained:
BaF3 [1] = assay: Antiproliferative activity against parental mouse BaF3 cells assessed reduction in cell viability measured after 48 hrs by Celltiter-glo assay; type: functional, cell-based; settings: BaF3, 48 h
[2] = target: T1, Tyrosine-protein kinase ABL1 (Homo sapiens, UniProt P00519); assay: Inhibition of ABL Lys1 labeling site in human Huh-7 cell lysate at 1 uM by KiNativ Profiling analysis relative to control; type: subcellular
T1 sequence (P00519 whole entry): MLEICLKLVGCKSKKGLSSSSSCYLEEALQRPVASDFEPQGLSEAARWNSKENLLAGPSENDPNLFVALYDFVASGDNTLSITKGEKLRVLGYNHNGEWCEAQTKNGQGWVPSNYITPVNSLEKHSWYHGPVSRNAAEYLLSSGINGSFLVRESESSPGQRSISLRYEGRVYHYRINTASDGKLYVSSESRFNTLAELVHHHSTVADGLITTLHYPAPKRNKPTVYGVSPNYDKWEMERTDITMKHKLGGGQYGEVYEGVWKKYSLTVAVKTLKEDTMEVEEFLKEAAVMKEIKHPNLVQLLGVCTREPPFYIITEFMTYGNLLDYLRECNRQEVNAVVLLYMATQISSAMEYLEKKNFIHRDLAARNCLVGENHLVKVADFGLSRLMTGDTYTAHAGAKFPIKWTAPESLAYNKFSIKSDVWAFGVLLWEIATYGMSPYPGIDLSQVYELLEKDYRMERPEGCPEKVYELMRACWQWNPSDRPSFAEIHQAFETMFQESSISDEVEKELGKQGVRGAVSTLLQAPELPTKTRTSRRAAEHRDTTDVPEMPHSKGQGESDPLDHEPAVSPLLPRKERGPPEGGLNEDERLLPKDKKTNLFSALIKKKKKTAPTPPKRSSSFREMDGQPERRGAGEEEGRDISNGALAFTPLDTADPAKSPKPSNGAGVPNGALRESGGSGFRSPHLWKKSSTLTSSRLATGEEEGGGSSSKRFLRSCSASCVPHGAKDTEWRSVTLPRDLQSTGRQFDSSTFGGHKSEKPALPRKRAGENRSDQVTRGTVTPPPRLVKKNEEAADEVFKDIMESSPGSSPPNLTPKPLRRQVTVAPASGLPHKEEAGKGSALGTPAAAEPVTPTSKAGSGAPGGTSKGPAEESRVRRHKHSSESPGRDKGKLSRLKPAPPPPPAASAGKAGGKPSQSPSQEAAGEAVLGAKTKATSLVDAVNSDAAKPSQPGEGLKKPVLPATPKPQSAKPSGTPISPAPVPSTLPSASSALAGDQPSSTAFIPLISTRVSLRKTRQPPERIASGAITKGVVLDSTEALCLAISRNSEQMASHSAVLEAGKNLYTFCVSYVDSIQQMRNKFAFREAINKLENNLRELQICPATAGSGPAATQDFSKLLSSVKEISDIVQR

[3] = target: T2, Mitogen-activated protein kinase kinase kinase 20 (Homo sapiens, UniProt Q9NYL2); assay: Inhibition of ZAK Lys1 labeling site in human Huh-7 cell lysate at 1 uM by KiNativ Profiling analysis relative to control; type: subcellular
Target sequence in this assay (Q9NYL2 2-800 limits assumed): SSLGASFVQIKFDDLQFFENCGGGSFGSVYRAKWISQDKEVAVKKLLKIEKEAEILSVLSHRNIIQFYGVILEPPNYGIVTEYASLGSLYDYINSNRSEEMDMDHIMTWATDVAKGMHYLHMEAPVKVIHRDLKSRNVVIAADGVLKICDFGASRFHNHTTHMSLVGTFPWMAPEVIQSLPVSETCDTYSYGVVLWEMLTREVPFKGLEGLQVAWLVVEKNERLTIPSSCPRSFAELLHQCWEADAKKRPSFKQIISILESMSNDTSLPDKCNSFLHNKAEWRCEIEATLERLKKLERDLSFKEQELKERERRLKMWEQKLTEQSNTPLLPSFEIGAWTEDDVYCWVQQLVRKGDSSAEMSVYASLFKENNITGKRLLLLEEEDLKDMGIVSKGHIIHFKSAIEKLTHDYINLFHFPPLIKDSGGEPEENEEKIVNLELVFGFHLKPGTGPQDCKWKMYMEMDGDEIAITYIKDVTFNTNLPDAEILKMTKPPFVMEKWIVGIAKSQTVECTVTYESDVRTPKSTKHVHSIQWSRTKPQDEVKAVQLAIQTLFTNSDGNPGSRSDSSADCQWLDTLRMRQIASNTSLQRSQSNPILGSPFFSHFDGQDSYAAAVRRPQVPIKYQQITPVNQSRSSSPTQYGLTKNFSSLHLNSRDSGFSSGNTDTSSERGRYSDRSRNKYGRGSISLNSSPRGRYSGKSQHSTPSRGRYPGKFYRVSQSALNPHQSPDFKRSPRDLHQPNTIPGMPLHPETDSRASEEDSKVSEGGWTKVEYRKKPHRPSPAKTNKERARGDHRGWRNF

[4] = target: T1, Tyrosine-protein kinase ABL1; assay: Inhibition of ABL ACT labeling site in human Huh-7 cell lysate at 1 uM by KiNativ Profiling analysis relative to control; type: subcellular
[5] = target: T2, Mitogen-activated protein kinase kinase kinase 20; assay: Inhibition of ZAK (unknown origin) Lys1 labeling site by KiNativ Profiling analysis
Target sequence in this assay (Q9NYL2 whole entry): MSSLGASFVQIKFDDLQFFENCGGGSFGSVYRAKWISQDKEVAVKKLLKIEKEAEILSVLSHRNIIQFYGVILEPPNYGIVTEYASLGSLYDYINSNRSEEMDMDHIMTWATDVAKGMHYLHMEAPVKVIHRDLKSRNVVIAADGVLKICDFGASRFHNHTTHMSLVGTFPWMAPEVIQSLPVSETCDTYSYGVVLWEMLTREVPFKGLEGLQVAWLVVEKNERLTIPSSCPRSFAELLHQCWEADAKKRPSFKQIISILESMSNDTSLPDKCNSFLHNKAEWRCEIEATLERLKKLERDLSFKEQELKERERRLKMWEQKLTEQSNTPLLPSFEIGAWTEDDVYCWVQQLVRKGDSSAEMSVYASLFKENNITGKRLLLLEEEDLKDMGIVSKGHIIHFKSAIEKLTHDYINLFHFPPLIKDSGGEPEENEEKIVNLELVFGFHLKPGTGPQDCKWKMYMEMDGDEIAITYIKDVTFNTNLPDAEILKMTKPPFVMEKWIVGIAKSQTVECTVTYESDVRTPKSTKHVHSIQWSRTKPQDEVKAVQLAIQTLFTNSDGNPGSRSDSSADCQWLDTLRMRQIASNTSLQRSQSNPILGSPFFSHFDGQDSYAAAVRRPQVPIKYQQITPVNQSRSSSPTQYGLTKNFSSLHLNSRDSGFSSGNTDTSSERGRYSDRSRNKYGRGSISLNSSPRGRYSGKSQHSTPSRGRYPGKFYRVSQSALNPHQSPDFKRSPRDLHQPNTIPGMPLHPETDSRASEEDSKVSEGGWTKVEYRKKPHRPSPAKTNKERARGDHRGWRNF

BaF3 [6] = assay: Antiproliferative activity against parental mouse BaF3 cells harbouring Bcr/Abl assessed reduction in cell viability measured after 48 hrs by Celltiter-glo assay; type: functional, cell-based; settings: BaF3, 48 h
Outline: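 Cells were grown with serial dilutions of compound for 48 h, and viability was read by CellTiter-Glo. IC50 was derived from the dose–response curve. Parental Ba/F3 cells were grown in the presence of interleukin 3. The BCR-ABL line is BCR-ABL-dependent Ba/F3.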

[7] = target: T3, Tyrosine-protein kinase CSK (Homo sapiens, UniProt P41240); assay: Inhibition of CSK ACT labeling site in human Huh-7 cell lysate at 1 uM by KiNativ Profiling analysis relative to control; type: subcellular
Target sequence in this assay (P41240 2-450 limits assumed): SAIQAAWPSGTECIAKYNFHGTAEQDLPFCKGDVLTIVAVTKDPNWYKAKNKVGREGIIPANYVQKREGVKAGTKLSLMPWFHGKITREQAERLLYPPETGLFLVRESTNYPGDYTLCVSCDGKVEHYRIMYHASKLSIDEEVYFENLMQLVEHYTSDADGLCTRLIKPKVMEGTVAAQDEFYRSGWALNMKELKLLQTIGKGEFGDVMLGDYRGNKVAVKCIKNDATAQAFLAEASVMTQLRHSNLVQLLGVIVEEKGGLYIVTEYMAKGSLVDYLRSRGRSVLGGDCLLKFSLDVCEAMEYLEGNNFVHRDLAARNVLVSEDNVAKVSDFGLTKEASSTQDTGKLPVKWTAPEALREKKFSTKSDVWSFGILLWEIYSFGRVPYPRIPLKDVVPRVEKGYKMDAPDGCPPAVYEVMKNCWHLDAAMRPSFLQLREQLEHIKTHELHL

[8] = target: T3, Tyrosine-protein kinase CSK; assay: Inhibition of CSK (unknown origin) ACT labeling site by KiNativ Profiling analysis
Target sequence in this assay (P41240 whole entry): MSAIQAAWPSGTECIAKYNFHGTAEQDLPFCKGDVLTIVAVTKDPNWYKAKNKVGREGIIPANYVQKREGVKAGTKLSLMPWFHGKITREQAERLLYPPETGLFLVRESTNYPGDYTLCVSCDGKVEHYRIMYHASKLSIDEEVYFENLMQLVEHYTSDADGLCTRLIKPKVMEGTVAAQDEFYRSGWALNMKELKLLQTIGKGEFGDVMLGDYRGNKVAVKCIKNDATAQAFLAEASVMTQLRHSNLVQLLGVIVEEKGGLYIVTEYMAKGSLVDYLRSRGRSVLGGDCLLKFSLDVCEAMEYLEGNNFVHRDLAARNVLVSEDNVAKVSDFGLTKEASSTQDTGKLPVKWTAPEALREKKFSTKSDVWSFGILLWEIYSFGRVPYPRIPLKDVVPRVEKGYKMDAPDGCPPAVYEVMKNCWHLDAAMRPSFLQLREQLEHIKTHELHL

[9] = target: T4, Mitogen-activated protein kinase 14 (Homo sapiens, UniProt Q16539); assay: Inhibition of p38 alpha in human Huh-7 cell lysate at 1 uM by KiNativ Profiling analysis relative to control; type: subcellular
T4 sequence (Q16539 whole entry): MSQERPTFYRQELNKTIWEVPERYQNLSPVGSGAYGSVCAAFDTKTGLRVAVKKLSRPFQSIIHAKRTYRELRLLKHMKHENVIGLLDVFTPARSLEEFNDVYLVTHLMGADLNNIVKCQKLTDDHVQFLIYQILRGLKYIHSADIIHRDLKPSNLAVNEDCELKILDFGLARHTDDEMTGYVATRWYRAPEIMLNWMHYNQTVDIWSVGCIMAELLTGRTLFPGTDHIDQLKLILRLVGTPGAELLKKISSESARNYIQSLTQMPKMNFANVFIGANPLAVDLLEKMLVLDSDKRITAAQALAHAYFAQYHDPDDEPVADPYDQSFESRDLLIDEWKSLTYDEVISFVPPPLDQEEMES

[10] = target: T4, Mitogen-activated protein kinase 14; assay: Inhibition of p38 alpha (unknown origin) by KiNativ Profiling analysis
L929 = assay: Inhibition of TNF alpha induced IKKalpha/beta phosphorylation level in mouse L929 cells at 100 nM preincubated for 30 mins followed by TNF alpha stimulation and measured after 5 mins by Western blot analysis; type: functional, cell-based
Outline: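 Mouse L929 cells were pretreated with compound at 100 nM for 30 min, then stimulated with TNFα for 5 min. Lysates were Western blotted for phospho-IKKα/β, with tubulin as loading control.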

[11] = target: T5, Mitogen-activated protein kinase kinase kinase kinase 2 (Homo sapiens, UniProt Q12851); assay: Inhibition of MAP4K2 (unknown origin) Lys1 labeling site by KiNativ Profiling analysis
T5 sequence (Q12851 whole entry): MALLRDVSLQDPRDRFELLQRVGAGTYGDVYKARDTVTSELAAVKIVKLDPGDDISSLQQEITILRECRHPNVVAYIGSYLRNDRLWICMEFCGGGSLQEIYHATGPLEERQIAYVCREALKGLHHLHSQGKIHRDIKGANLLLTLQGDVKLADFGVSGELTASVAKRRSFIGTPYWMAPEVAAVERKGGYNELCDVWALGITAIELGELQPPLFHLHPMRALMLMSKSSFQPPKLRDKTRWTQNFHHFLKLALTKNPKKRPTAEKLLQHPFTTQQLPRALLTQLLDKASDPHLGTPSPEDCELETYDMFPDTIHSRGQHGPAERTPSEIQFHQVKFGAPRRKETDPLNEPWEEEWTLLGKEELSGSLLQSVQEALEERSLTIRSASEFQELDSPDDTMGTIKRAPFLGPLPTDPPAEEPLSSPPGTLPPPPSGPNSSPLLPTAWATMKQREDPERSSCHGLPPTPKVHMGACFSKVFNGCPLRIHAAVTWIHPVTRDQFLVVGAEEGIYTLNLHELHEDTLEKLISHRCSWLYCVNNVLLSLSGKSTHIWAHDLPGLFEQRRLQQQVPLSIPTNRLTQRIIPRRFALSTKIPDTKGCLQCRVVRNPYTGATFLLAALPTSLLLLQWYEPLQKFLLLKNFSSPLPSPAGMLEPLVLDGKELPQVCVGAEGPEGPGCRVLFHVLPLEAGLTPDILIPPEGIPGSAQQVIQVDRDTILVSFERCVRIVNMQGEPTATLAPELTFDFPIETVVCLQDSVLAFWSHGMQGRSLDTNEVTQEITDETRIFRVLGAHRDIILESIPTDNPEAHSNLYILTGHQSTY

[12] = target: T6, Mitogen-activated protein kinase kinase kinase 7 (Homo sapiens, UniProt O43318); assay: Inhibition of TAK1 (unknown origin) Lys2 labeling site by KiNativ Profiling analysis
T6 sequence (O43318 whole entry): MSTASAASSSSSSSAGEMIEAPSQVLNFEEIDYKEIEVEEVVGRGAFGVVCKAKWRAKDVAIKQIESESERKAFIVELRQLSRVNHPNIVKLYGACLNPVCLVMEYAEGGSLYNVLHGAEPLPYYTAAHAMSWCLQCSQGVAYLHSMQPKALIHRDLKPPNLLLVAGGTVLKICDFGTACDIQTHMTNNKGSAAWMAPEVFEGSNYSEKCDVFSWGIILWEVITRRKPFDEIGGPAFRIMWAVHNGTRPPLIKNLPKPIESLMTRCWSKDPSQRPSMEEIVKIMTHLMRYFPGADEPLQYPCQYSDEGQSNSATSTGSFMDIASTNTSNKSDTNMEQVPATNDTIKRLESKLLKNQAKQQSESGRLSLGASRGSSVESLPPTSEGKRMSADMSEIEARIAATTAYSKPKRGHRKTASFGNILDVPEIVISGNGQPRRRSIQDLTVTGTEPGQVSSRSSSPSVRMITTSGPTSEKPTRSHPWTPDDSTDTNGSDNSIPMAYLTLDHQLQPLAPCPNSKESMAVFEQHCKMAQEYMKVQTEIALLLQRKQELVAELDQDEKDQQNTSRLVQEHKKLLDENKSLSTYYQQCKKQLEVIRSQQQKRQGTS

[13] = target: T7, Mitogen-activated protein kinase kinase kinase kinase 2 (Homo sapiens) (UniProt Q12851); assay: Inhibition of MAP4K2 Lys1 labeling site in human A-375 cells at 0.5 uM by KiNativ Profiling analysis relative to control; type: cell-based
T7 sequence (whole entry): T5 sequence (Q12851 whole entry)

[14] = target: T8, Mitogen-activated protein kinase kinase kinase 7 (Homo sapiens) (UniProt O43318); assay: Inhibition of TAK1 Lys2 labeling site in human A-375 cells at 0.5 uM by KiNativ Profiling analysis relative to control; type: cell-based
T8 sequence (whole entry): T6 sequence (O43318 whole entry)

Row | SMILES | IC50 (BaF3 [1]) [nM] | inhibition [2] [%] | inhibition [3] [%] | inhibition [4] [%] | IC50 [5] [nM] | IC50 (BaF3 [6]) [nM] | inhibition [7] [%] | IC50 [8] [nM] | inhibition [9] [%] | IC50 [10] [nM] | inhibition (L929) | IC50 [11] [nM] | IC50 [12] [nM] | inhibition [13] [%] | inhibition [14] [%]
1 | CCN1CCN(Cc2ccc(NC(=O)c3cccc(CCc4cnc5[nH]ccc5c4OC)c3)cc2C(F)(F)F)CC1 | > 10000 | 83 | 78 | 66.4 | 301 | 387 | – | – | – | – | – | – | – | – | –
2 | COc1c(/C=C/c2cc(C(=O)Nc3cccc(C(C)(C)C#N)c3)ccc2C)cnc2[nH]ccc12 | 3300 | 71.5 | 95.8 | 62.2 | 103 | 10 | 75.7 | 25.1 | – | – | – | – | – | – | –
3 | COc1c(CCc2cc(C(=O)Nc3cc(-n4cnc(C)c4)cc(C(F)(F)F)c3)ccc2C)cnc2[nH]ccc12 | 4920 | 80.4 | 95.6 | 92.2 | 98.2 | 10 | – | – | 98.8 | 5.27 | – | – | – | – | –
4 | C[S+]([O-])c1ccc(-c2nc(-c3ccc(F)cc3)c(-c3ccncc3)[nH]2)cc1 (stereo not given) | – | – | – | – | – | – | – | – | – | – | inactive | – | – | – | –
5 | Cc1ccc(C(=O)Nc2cc(N3CCN(C)CC3)cc(C(F)(F)F)c2)cc1Oc1ncnc2[nH]ccc12 | – | – | – | – | – | – | – | – | – | – | – | 177 | 465 | 73.6 | 29.3
6 | CCN1CCN(Cc2ccc(NC(=O)c3ccc(C)c(Oc4ccnc(C(=O)NC)c4)c3)cc2C(F)(F)F)CC1 | – | – | 82.7 | – | 447 | – | – | – | 93.1 | 69.6 | – | – | – | – | –
7 | CCN1CCN(Cc2ccc(NC(=O)c3ccc(OC)c(Oc4ncnc5[nH]ccc45)c3)cc2C(F)(F)F)CC1 | – | – | – | – | – | – | – | – | – | – | – | 296 | 292 | – | –
8 | Cc1cn(-c2cc(NC(=O)c3ccc(C)c(Oc4ccnc5[nH]ccc45)c3)cc(C(F)(F)F)c2)cn1 | – | – | – | – | – | – | – | – | – | – | inactive | 30.1 | 4490 | 72 | -1.5
9 | CCN1CCN(Cc2ccc(C(=O)Nc3ccc(C)c(Oc4ccnc5[nH]ccc45)c3)cc2C(F)(F)F)CC1 | – | – | – | – | – | – | – | – | 88.4 | 19.5 | inactive | – | – | – | –
10 | CCN1CCN(c2ccc(NC(=O)c3ccc(C)c(CCc4cnc5[nH]ccc5c4OC)c3)cc2C(F)(F)F)CC1 | 9740 | 75.2 | – | 80.7 | – | 181 | – | – | – | – | – | – | – | – | –
11 | COc1c(/C=C/c2cc(C(=O)Nc3ccc(CN4CCC(N(C)C)C4)c(C(F)(F)F)c3)ccc2C)cnc2[nH]ccc12 (stereo not given) | 5470 | 47.5 | – | 66.6 | – | 10 | 75.6 | 25 | 85 | 140 | – | – | – | – | –
12 | CNC(=O)c1ccc(C)c(-n2c(C)cc(OCc3ccc(F)cc3F)c(Br)c2=O)c1 | – | – | – | – | – | – | – | – | – | – | inactive | – | – | – | –
13 | CCN1CCN(Cc2ccc(NC(=O)c3cccc(/C=C/c4cnc5[nH]ccc5c4OC)c3)cc2C(F)(F)F)CC1 | 7100 | 82 | 75.3 | 89.6 | 396 | 10 | – | – | – | – | – | – | – | – | –
14 | CCN1CCN(Cc2ccc(NC(=O)c3cccc(Oc4ccnc5[nH]ccc45)c3)cc2C(F)(F)F)CC1 | 7440 | – | – | > 96 | – | 10 | – | – | 85.8 | 35.9 | – | 23.8 | 119 | > 80 | 75.6
15 | CCN1CCN(Cc2ccc(NC(=O)c3ccc(C)c(Oc4ccnc(NC)n4)c3)cc2C(F)(F)F)CC1 | > 10000 | – | 89.6 | 74.6 | 546 | 85 | – | – | 95.4 | 45.8 | – | 26.5 | 165 | > 85 | 77.7
16 | CCN1CCN(Cc2ccc(NC(=O)c3ccc(C)c(OCc4cnc5[nH]ccc5c4OC)c3)cc2C(F)(F)F)CC1 | 8280 | > 80 | – | 96 | – | 39 | 84 | 59 | 97.3 | 659 | – | 49.4 | 150 | 89.4 | 59.6
17 | CCN1CCN(Cc2ccc(C(=O)Nc3cccc(CCc4cnc5[nH]ccc5c4OC)c3)cc2C(F)(F)F)CC1 | > 10000 | > 80 | 78.4 | 90.3 | 179 | 16 | – | – | 95.9 | 555 | – | – | – | – | –
18 | COc1c(/C=C/c2cc(C(=O)Nc3ccc(OC4CCN(C)CC4)c(C(F)(F)F)c3)ccc2C)cnc2[nH]ccc12 | 7570 | > 85 | – | 94.5 | – | 10 | – | – | 90.5 | 63.6 | – | – | – | – | –
19 | CCN1CCN(Cc2ccc(NC(=O)c3ccc(C)c(/C=C/c4cnc5[nH]ccc5c4OC)c3)cc2)CC1 | 7710 | > 80 | – | 96.3 | – | 10 | – | – | – | – | – | – | – | – | –
